Measurements taken from ChEMBL document CHEMBL4038284, “Synthesis of novel quinoline-based 4,5-dihydro-1H-pyrazoles as potential anticancer, antifungal, antibacterial and antiprotozoal agents” (Eur J Med Chem, 2017).
≈ marks a conversion by molar mass, not a printed value. Calls of active or inactive are those of the source. No cut-off for these calls is given here.

Legend:
Klebsiella pneumoniae = assay: Antibacterial activity against carbapenemase positive Klebsiella pneumoniae BAA 1705 after 24 hrs by resazurin dye based microdilution assay; assay type: functional; conditions: BAA 1705, 24 h
How it was run: (§1)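 MIC taken as the lowest concentration giving visible inhibition and/or by resazurin (1 mg/mL). Gentamicin was the control. Run in duplicate, repeated at least three times.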

SR = assay: Growth inhibition of human SR cells at 10 uM incubated for 48 hrs by sulforhodamine B assay; assay type: functional, cell-based
How it was run: (§2)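 NCI-60 single-dose screen at 10 µM for 48 h. Cells were grown in RPMI-1640 with 5% FBS and 2 mM L-glutamine and preincubated 24 h before compound. Time-zero plates were TCA-fixed at compound addition. After exposure, cells were TCA-fixed, stained with SRB and read at 515 nm. Percentage growth was calculated against time-zero and untreated-control absorbances.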

KM12 = assay: Growth inhibition of human KM12 cells at 10 uM incubated for 48 hrs by sulforhodamine B assay; assay type: functional, cell-based
How it was run: (§3)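 NCI 60-line panel, single 10 μM dose. Cells were grown in RPMI-1640 with 5% FBS and 2 mM L-glutamine and pre-incubated 24 h before compound addition (DMSO stock). Exposure was 48 h at 37 °C, 5% CO2. Cells were fixed with cold TCA (10% final), stained with 0.4% SRB, bound dye dissolved in 10 mM Tris base, A515 read. Growth was taken relative to time-zero and untreated control plates.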

SF-539 = assay: Growth inhibition of human SF539 cells at 10 uM incubated for 48 hrs by sulforhodamine B assay; assay type: functional, cell-based; how it was run: as §3
Malme-3M = assay: Growth inhibition of human MALME-3M cells at 10 uM incubated for 48 hrs by sulforhodamine B assay; assay type: functional, cell-based; how it was run: as §3
M14 = assay: Growth inhibition of human M14 cells at 10 uM incubated for 48 hrs by sulforhodamine B assay; assay type: functional, cell-based; how it was run: as §3
MDA-MB-435 = assay: Growth inhibition of human MDA-MB-435 cells at 10 uM incubated for 48 hrs by sulforhodamine B assay; assay type: functional, cell-based; how it was run: as §3
UACC-62 = assay: Growth inhibition of human UACC62 cells at 10 uM incubated for 48 hrs by sulforhodamine B assay; assay type: functional, cell-based; how it was run: as §2
OVCAR-4 = assay: Growth inhibition of human OVCAR4 cells at 10 uM incubated for 48 hrs by sulforhodamine B assay; assay type: functional, cell-based; how it was run: as §3
A498 = assay: Growth inhibition of human A498 cells at 10 uM incubated for 48 hrs by sulforhodamine B assay; assay type: functional, cell-based
How it was run: (§4)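 NCI 60-cell-line screen at a single 10 µM dose. Cells in RPMI-1640 with 5% FBS and 2 mM L-glutamine, pre-incubated 24 h, then treated for 48 h at 37 °C. TCA fixation, sulforhodamine B staining, absorbance at 515 nm. Percentage growth calculated against time-zero and untreated controls.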

TK-10 = assay: Growth inhibition of human TK10 cells at 10 uM incubated for 48 hrs by sulforhodamine B assay; assay type: functional, cell-based; how it was run: as §2
DU-145 = assay: Growth inhibition of human DU145 cells at 10 uM incubated for 48 hrs by sulforhodamine B assay; assay type: functional, cell-based; how it was run: as §4
MDA-MB-231 = assay: Growth inhibition of human MDA-MB-231 cells at 10 uM incubated for 48 hrs by sulforhodamine B assay; assay type: functional, cell-based; how it was run: as §3
Cryptococcus neoformans [1] = assay: Antifungal activity against Cryptococcus neoformans ATCC 32264 incubated for 48 hrs under dark condition by broth microdilution method; assay type: functional; conditions: ATCC 32264, 48 h
How it was run: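 CLSI M27-A3 broth microdilution in RPMI-1640, DMSO ≤1%, compounds at 250-0.98 µg/mL final. Inoculum 1-5 × 10^3 CFU/mL. Incubated 48 h at 30 °C in a moist dark chamber, read at OD405. MIC80 and MIC50 taken from % inhibition dose-response curves (mean ± SEM, triplicate). Amphotericin B was the positive control.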

Candida albicans = assay: Growth inhibition of Candida albicans ATCC 10231 at 7.8 ug/ml incubated for 48 hrs under dark condition by broth microdilution method relative to control; assay type: functional; conditions: ATCC 10231, 48 h, read-out: GI
How it was run: (§5)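 CLSI M27-A3 broth microdilution in RPMI-1640, DMSO ≤1%. Inoculum 1-5 × 10^3 CFU/mL. Incubated 48 h at 30 °C, dark. % inhibition = 100 − (OD405 test − sterility control)/(OD405 growth control − sterility control), with growth and sterility control wells. Triplicate.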

Cryptococcus neoformans [2] = assay: Growth inhibition of Cryptococcus neoformans ATCC 32264 at 250 ug/ml incubated for 48 hrs under dark condition by broth microdilution method relative to control; assay type: functional; conditions: ATCC 32264, 48 h, read-out: GI; how it was run: as §5
Cryptococcus neoformans [3] = assay: Growth inhibition of Cryptococcus neoformans ATCC 32264 at 125 ug/ml incubated for 48 hrs under dark condition by broth microdilution method relative to control; assay type: functional; conditions: ATCC 32264, 48 h, read-out: GI; how it was run: as §5
Cryptococcus neoformans [4] = assay: Growth inhibition of Cryptococcus neoformans ATCC 32264 at 62.5 ug/ml incubated for 48 hrs under dark condition by broth microdilution method relative to control; assay type: functional; conditions: ATCC 32264, 48 h, read-out: GI; how it was run: as §5
Cryptococcus neoformans [5] = assay: Growth inhibition of Cryptococcus neoformans ATCC 32264 at 31.25 ug/ml incubated for 48 hrs under dark condition by broth microdilution method relative to control; assay type: functional; conditions: ATCC 32264, 48 h, read-out: GI; how it was run: as §5
Cryptococcus neoformans [6] = assay: Growth inhibition of Cryptococcus neoformans ATCC 32264 at 3.4 ug/ml incubated for 48 hrs under dark condition by broth microdilution method relative to control; assay type: functional; conditions: ATCC 32264, 48 h, read-out: GI
Staphylococcus aureus [7] = assay: Antibacterial activity against methicillin-resistant Staphylococcus aureus ATCC 43300 after 24 hrs by resazurin dye based microdilution assay; assay type: functional; conditions: ATCC 43300, 24 h
How it was run: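 Broth microdilution in Mueller Hinton broth, inoculum 5 × 10^5 – 8 × 10^5. Compound stocks diluted in MHB with 5% DMSO and 0.1% Tween 80. Incubation 24 h at 35-37 °C. MIC is the lowest concentration with visible growth inhibition and/or by resazurin (1 mg/mL) read-out. Gentamicin as control. Run in duplicate, replicated at least three times.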

Staphylococcus aureus [8] = assay: Antibacterial activity against vancomycin-intermediate Staphylococcus aureus after 24 hrs by resazurin dye based microdilution assay; assay type: functional; how it was run: as §1
Pseudomonas aeruginosa = assay: Antibacterial activity against Pseudomonas aeruginosa ATCC 27853 after 24 hrs by resazurin dye based microdilution assay; assay type: functional; conditions: ATCC 27853, 24 h; how it was run: as §1
Neisseria gonorrhoeae = assay: Antibacterial activity against beta lactamase positive Neisseria gonorrhoeae ATCC 31426 by oxidase test; assay type: functional
How it was run: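 Agar dilution MIC on GC agar with 1% isovitalex containing increasing compound concentrations. Plates inoculated with about 1×10^4 CFU (5 µL). MIC is the lowest concentration that inhibited growth, with growth confirmed by oxidase test. Run in duplicate, repeated at least three times.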

Plasmodium falciparum = assay: Antiplasmodial activity against chloroquine-sensitive Plasmodium falciparum 3D7 assessed as reduction in parasitic LDH activity after 48 hrs by Malstat reagent based […] method; assay type: functional; conditions: 3D7, 48 h
How it was run: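 Unsynchronized P. falciparum 3D7 at 0.5% parasitemia and 1% hematocrit in RPMI with 3% Albumax II. Exposed to 100, 25, 6.25 and 1.56 µg/mL for 48 h at 37 °C under 90% N2/5% CO2/5% O2. After three freeze-thaw cycles, LDH measured with Malstat and NBT/PES, 1 h in the dark, read at 650 nm. IC50 by Probit; triplicate, ≥2 experiments.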

| SMILES | MIC (Klebsiella pneumoniae) | growth inhibition (GI) (SR) | growth inhibition (GI) (KM12) | growth inhibition (GI) (SF-539) | growth inhibition (GI) (Malme-3M) | growth inhibition (GI) (M14) | growth inhibition (GI) (MDA-MB-435) | growth inhibition (GI) (UACC-62) | growth inhibition (GI) (OVCAR-4) | growth inhibition (GI) (A498) | growth inhibition (GI) (TK-10) | growth inhibition (GI) (DU-145) | growth inhibition (GI) (MDA-MB-231) | MIC50 (Cryptococcus neoformans [1]) | MIC80 (Cryptococcus neoformans [1]) | inhibition of growth at 7.8 µg/mL (Candida albicans) | inhibition of growth at 250 µg/mL (Cryptococcus neoformans [2]) | inhibition of growth at 125 µg/mL (Cryptococcus neoformans [3]) | inhibition of growth at 62.5 µg/mL (Cryptococcus neoformans [4]) | inhibition of growth at 31.25 µg/mL (Cryptococcus neoformans [5]) | further results |
| --- | --- | --- | --- | --- | --- | --- | --- | --- | --- | --- | --- | --- | --- | --- | --- | --- | --- | --- | --- | --- | --- |
| Clc1ccc(C2=NN(c3cc(Cl)cc(Cl)c3)C(c3cccc(Nc4ccnc5cc(Cl)ccc45)c3)C2)cc1 (centres undefined) | > 1000 µg/mL | inactive | inactive | inactive | inactive | inactive | inactive | inactive | inactive | inactive | inactive | inactive | inactive | ≥ 250 µg/mL | ≥ 250 µg/mL | 6.01% | 8.42% | 4.65% | 1.2% | 0% | inhibition of growth at 3.4 µg/mL (Cryptococcus neoformans [6]): 0%; MIC (Staphylococcus aureus [7]): > 1000 µg/mL; MIC (Staphylococcus aureus [8]): > 1000 µg/mL; MIC (Pseudomonas aeruginosa): > 1000 µg/mL; MIC (Neisseria gonorrhoeae): > 1000 µg/mL; EC50 (Plasmodium falciparum): 11.3 µg/mL (≈ 19.6 µM) |
| COc1ccc(C2=NN(c3ccc(Cl)cc3)C(c3cccc(Nc4ccnc5cc(Cl)ccc45)c3)C2)cc1 (centres undefined) | > 1000 µg/mL | inactive | inactive | inactive | inactive | inactive | inactive | inactive | inactive | inactive | inactive | inactive | inactive | 250 µg/mL (≈ 463 µM) | ≥ 250 µg/mL | 0% | 58.2% | 26.7% | 14.1% | 13.1% | inhibition of growth at 3.4 µg/mL (Cryptococcus neoformans [6]): 7.99%; MIC (Staphylococcus aureus [7]): > 1000 µg/mL; MIC (Staphylococcus aureus [8]): > 1000 µg/mL; MIC (Pseudomonas aeruginosa): > 1000 µg/mL; MIC (Neisseria gonorrhoeae): > 1000 µg/mL; EC50 (Plasmodium falciparum): 44.6 µg/mL (≈ 82.6 µM) |
| COc1ccc(C2=NN(C=O)C(c3cccc(Nc4ccnc5cc(Cl)ccc45)c3)C2)cc1 (centres undefined) | > 1000 µg/mL | Active | Active | Active | Active | Active | Active | Active | Active | Active | Active | Active | Active | 125 µg/mL (≈ 274 µM) | ≥ 250 µg/mL | 7.43% | 55.4% | 52.5% | 43.5% | 29.1% | inhibition of growth at 3.4 µg/mL (Cryptococcus neoformans [6]): 4.06%; MIC (Staphylococcus aureus [7]): > 1000 µg/mL; MIC (Staphylococcus aureus [8]): > 1000 µg/mL; MIC (Pseudomonas aeruginosa): > 1000 µg/mL; MIC (Neisseria gonorrhoeae): > 1000 µg/mL; EC50 (Plasmodium falciparum): 16.1 µg/mL (≈ 35.3 µM) |
| O=CN1N=C(c2ccc(Cl)cc2)CC1c1cccc(Nc2ccnc3cc(Cl)ccc23)c1 (centres undefined) | > 1000 µg/mL | Active | Active | Active | Active | Active | Active | Active | Active | Active | Active | Active | Active | 31.2 µg/mL (≈ 67.7 µM) | ≥ 250 µg/mL | 12% | 79.9% | 75.7% | 59.7% | 55.7% | inhibition of growth at 3.4 µg/mL (Cryptococcus neoformans [6]): 37.7%; MIC (Staphylococcus aureus [7]): > 1000 µg/mL; MIC (Staphylococcus aureus [8]): > 1000 µg/mL; MIC (Pseudomonas aeruginosa): > 1000 µg/mL; MIC (Neisseria gonorrhoeae): > 1000 µg/mL; EC50 (Plasmodium falciparum): 24.7 µg/mL (≈ 53.6 µM) |
